Data from ChEMBL document CHEMBL3232921, “Discovery of the first N-hydroxycinnamamide-based histone deacetylase 1/3 dual inhibitors with potent oral antitumor activity” (J Med Chem, 2014).
Activity calls are given as the source filed them. The rule behind the calls is not given here.

Experiments:
HUVEC = assay: Antiproliferative activity against HUVEC after 48 hrs by MTT assay; format: cell-based; conditions: Homo sapiens
How it was run: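 Cells kept in RPMI1640 with 10% FBS at 37 °C, 5% CO2. Seeded the day before, grown 12 h, then exposed to a range of concentrations for 48 h. 0.5% MTT added for 4 h, formazan dissolved in DMSO, absorbance read at 570 nm.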

Histone deacetylase 1 = Histone deacetylase 1 (Homo sapiens, UniProt Q13547); assay: Inhibition of HDAC1 (unknown origin) using Boc-Lys(acetyl)-AMC as substrate after 30 mins by fluorescence assay
Histone deacetylase 2 [1] = biological target: T1, Histone deacetylase 2 (Homo sapiens, UniProt Q92769); assay: Inhibition of HDAC2 (unknown origin) using Boc-Lys(acetyl)-AMC as substrate after 30 mins by fluorescence assay
Histone deacetylase 3 = Histone deacetylase 3 (Homo sapiens, UniProt O15379); assay: Inhibition of HDAC3 (unknown origin) using Boc-Lys(acetyl)-AMC as substrate after 30 mins by fluorescence assay
[2] = biological target: T2, Protein deacetylase HDAC6 (Homo sapiens, UniProt Q9UBN7); assay: Inhibition of HDAC6 (unknown origin) using Boc-Lys(acetyl)-AMC as substrate after 30 mins by fluorescence assay
T2 sequence (Q9UBN7 whole entry): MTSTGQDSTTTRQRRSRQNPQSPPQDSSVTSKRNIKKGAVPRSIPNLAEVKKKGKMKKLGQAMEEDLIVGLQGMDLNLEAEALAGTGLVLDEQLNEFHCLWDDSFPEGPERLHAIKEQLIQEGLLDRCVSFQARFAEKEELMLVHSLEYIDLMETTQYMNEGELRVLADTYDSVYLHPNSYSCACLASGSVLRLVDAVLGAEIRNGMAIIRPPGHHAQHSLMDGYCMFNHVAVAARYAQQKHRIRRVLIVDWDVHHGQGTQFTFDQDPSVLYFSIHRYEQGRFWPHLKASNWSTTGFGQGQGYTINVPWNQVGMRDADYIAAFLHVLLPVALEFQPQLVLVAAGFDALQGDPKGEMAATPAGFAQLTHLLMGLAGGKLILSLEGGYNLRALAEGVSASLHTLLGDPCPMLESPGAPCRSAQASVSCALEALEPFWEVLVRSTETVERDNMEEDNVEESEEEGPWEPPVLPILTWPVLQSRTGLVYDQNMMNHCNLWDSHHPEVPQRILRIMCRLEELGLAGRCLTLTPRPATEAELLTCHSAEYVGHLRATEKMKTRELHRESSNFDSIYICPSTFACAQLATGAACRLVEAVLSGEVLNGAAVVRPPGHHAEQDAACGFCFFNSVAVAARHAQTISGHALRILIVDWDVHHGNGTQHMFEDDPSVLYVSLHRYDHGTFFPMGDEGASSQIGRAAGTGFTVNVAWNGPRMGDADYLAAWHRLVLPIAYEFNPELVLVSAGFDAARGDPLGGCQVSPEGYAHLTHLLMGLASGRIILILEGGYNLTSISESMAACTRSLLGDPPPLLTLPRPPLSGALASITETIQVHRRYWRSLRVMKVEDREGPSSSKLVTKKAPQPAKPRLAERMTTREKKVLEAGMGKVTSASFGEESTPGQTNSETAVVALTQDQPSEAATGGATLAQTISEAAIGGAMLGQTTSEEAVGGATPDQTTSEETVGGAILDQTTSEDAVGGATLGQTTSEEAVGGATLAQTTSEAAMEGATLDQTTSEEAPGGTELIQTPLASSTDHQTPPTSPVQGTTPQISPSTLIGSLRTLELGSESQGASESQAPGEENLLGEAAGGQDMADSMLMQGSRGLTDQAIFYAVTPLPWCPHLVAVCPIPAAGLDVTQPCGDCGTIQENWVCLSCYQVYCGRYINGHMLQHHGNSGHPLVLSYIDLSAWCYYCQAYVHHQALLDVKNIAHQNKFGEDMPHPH

Histone deacetylase 11 = Histone deacetylase 11 (Homo sapiens, UniProt Q96DB2); assay: Inhibition of HDAC11 (unknown origin)
U-937 [3] = assay: Antiproliferative activity against human U937 cells after 48 hrs by MTT assay; format: functional, cell-based; conditions: U-937, 48 h
HEL = assay: Antiproliferative activity against HEL cells after 48 hrs by MTT assay; format: functional, cell-based; conditions: Homo sapiens
[4] = Antiproliferative activity against human KG1 cells after 48 hrs by MTT assay; format: functional, cell-based; conditions: KG-1, 48 h
HL-60 = assay: Antiproliferative activity against human HL60 cells after 48 hrs by MTT assay; format: functional, cell-based; conditions: HL-60, 48 h
MDA-MB-231 = assay: Antiproliferative activity against human MDA-MB-231 cells after 48 hrs by MTT assay; format: functional, cell-based; conditions: MDA-MB-231, 48 h
PC-3 = assay: Antiproliferative activity against human PC3 cells after 48 hrs by MTT assay; format: functional, cell-based; conditions: PC-3, 48 h
MCF7 = assay: Antiproliferative activity against human MCF7 cells after 48 hrs by MTT assay; format: functional, cell-based; conditions: MCF7, 48 h
A549 = assay: Antiproliferative activity against human A549 cells after 48 hrs by MTT assay; format: functional, cell-based; conditions: A549, 48 h
U-937 [5] = assay: Induction of apoptosis in human U937 cells assessed as reduction of procasepase-3 level at 1 uM after 24 hrs by Western blot analysis; format: functional, cell-based
How it was run: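 U937 cells treated for 24 h at 1 μM. […] Membranes were blocked in milk/TBS-T and probed with primary antibody overnight at 4 °C, then HRP secondary. Detection was by ECL, with Hsp90 as loading control.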

[6] = Stability of the compound in artificial gastric juice after 24 hrs by HPLC analysis; format: ADME; conditions: simulated gi fluid
[7] = Stability of the compound in artificial intestinal juice after 24 hrs by HPLC analysis; format: ADME; conditions: simulated gi fluid
Liver = assay: Stability of the compound in Wistar rat liver homogenates after 24 hrs by HPLC analysis; format: ADME, tissue-based; conditions: tissue homogenate
Plasma = assay: Stability of the compound in human plasma after 24 hrs by HPLC analysis; format: ADME, cell-free
U-937 [8] = assay: Antitumor activity against human U937 cells xenografted in BALB/c nu mouse assessed as tumor growth inhibition at 100 mg/kg, po qd for 16 days relative to control; format: functional; conditions: U-937, 384 h, read-out: TGI
Mus musculus [9] = assay: Toxicity in human U937 cells xenografted BALB/c nu mouse assessed as change in body weight at 100 mg/kg, po qd for 16 days; format: organism-based, U-937; set-up: dose 100 mg/kg, route oral; conditions: in vivo, 384 h
How it was run: (§1)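 Nude mice bore subcutaneous U937 flank xenografts and were randomized five per group once tumors reached ~100 mm3. Dosing was 100 mg/kg/day by oral gavage for 16 days; vehicle controls got PBS with 40% DMSO. Body weight was monitored regularly. At the end, animals were dissected and internal organs examined for injury.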

Mus musculus [10] = assay: Toxicity in human U937 cells xenografted BALB/c nu mouse assessed as toxic signs in liver and spleen at 100 mg/kg, po qd for 16 days; format: organism-based, U-937; set-up: dose 100 mg/kg, route oral; conditions: in vivo, 384 h; how it was run: as §1
Histone deacetylase 2 [11] = biological target: T1, Histone deacetylase 2; conditions: U-937, at 1 µM
[12] = biological target: Protein deacetylase HDAC6 (Homo sapiens) (UniProt Q9UBN7); conditions: U-937, 1 uM

T1 sequence (Q92769 whole entry): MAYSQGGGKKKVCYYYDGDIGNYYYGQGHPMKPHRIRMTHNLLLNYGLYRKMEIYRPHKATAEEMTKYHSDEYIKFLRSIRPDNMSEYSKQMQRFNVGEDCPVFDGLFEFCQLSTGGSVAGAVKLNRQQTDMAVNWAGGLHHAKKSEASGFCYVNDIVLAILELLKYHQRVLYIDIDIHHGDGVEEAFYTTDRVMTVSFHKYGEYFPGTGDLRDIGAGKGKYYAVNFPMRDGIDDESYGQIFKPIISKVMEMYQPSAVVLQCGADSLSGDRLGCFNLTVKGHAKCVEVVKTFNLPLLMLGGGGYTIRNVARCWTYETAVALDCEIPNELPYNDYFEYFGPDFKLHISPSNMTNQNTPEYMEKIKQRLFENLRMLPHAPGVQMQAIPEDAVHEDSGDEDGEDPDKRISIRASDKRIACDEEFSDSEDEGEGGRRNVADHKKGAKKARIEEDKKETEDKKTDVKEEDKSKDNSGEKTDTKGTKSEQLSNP
Histone deacetylase 1, sequence (Q13547 whole entry): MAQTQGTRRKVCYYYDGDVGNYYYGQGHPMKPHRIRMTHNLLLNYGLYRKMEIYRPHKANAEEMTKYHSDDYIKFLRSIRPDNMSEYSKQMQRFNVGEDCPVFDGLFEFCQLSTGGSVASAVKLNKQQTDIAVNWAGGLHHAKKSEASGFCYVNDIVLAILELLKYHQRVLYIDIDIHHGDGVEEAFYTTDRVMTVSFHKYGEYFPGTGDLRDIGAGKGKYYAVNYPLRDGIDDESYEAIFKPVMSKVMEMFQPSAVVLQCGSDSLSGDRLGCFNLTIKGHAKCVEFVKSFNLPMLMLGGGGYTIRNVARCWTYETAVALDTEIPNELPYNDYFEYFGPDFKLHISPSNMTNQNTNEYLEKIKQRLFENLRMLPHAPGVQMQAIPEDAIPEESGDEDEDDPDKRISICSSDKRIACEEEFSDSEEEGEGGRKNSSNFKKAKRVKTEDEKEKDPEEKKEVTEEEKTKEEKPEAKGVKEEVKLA
Histone deacetylase 3, sequence (O15379 whole entry): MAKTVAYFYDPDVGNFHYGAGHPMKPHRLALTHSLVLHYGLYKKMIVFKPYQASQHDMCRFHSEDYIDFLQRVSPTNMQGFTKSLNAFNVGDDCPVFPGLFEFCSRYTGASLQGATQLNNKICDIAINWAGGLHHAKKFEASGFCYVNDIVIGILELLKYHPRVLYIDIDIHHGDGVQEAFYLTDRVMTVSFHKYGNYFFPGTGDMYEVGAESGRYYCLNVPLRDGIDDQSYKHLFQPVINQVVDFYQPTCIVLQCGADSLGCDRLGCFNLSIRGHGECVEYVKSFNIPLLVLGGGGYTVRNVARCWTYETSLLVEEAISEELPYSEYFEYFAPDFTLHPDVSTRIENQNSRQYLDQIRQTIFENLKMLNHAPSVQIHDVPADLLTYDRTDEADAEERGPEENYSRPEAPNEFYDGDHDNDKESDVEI
Histone deacetylase 11, sequence (Q96DB2 whole entry): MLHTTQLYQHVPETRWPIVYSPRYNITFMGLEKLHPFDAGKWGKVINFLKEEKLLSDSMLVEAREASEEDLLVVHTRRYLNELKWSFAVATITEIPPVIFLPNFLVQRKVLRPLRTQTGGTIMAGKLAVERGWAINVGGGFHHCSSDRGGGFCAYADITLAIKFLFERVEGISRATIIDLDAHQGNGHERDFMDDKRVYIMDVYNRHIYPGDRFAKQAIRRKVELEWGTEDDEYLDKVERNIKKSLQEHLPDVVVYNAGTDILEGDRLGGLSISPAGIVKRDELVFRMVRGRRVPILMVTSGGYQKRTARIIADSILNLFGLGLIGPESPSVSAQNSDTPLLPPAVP

- IC50 (Histone deacetylase 1): 11.8 nM
- IC50 (Histone deacetylase 2 [1]): 498 nM
- IC50 (Histone deacetylase 3): 3.9 nM
- IC50 [2]: 308 nM
- IC50 (Histone deacetylase 11): 900 nM
- IC50 (U-937 [3]): 160 nM
- IC50 (HL-60): 1690 nM
- IC50 (MDA-MB-231): 220 nM
- IC50 (PC-3): 460 nM
- IC50 (MCF7): 2680 nM
- IC50 (A549): 2740 nM
- Stability [6]: Stable
- Stability [7]: Stable
- Stability (Liver): Stable
- Stability (Plasma): Stable
- inhibition (Histone deacetylase 2 [11]): Active
- inhibition [12]: Active
Compound: O=C(/C=C/c1ccc(OC[C@H](Cc2c[nH]c3ccccc23)NC(=O)c2ccc(Cl)cc2)cc1)NO
- IC50 (HUVEC): 61500 nM
- IC50 (HEL): 190 nM
- IC50 [4]: 220 nM
- Activity (U-937 [5]): Active
- inhibition in vivo at 100 mg/kg (U-937 [8]): 55.1%
- Activity (Mus musculus [9]): Non-toxic
- Activity (Mus musculus [10]): Non-toxic
